# From PubChem BioAssay
# The source made the active and inactive calls.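 The calls were made as follows, unless noted: active = viability at or below 10% of carrier control in both of two separate runs; inconclusive = viability at or below 10% in only one of the two runs; inactive = the rest.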
# Legend:
# [1] = Her2 expression decrease, cell viability multiplex – SKBR3 breast tumor cells, AlphaScreen, ATP viability, primary screen (AID 461;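 active = Her2 level under about 52% in both replicate screens, with viability over 70% of control, limit read from the data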;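 as to Her2 level: lower value means less Her2 protein in the cells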;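 as to viability: percent of carrier control wells set as 100% viability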); conditions: SKBR3 Her2 protein level, 18-24 h, measured here: SKBR3 viability, ATP luminescence, at 10 µM
# [2] = target: Receptor tyrosine-protein kinase erbB-2 (Homo sapiens) (UniProt P04626); experiment: as above; conditions: 18-24 h, at 10 µM, stronger effect = lower value
# [3] = reduced viability of SK-BR-3 breast cancer cells – cell-based, 24 h, human, pilot screen (AID 572); conditions: SK-BR-3 viability, CellTiter-Glo luminescence, at 10 µM, stronger effect = lower value;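 also: compound exposure lasted between 18 and 24 h rather than exactly 24 h; 100% = carrier-treated control wells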
# [4] = HUVEC growth inhibition – cell-based, human, primary screen (AID 575;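 active = viability at or below 30% in both replicate assays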;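 also: 100% = median of untreated cell wells with 0.1% DMSO on each plate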); conditions: HUVEC proliferation, CellTiter-Glo luminescence, 72 h; at 10 µM; stronger effect = lower value
# Summary of the method: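 system = HUVEC primary cells | amount = 1250 cells/well | buffer or medium = supplemented EBM, 2% fetal bovine serum | dosing = single-point 10 µM, DMSO 0.1% final | times = 72 h compound incubation | detection = CTG luminescence | read-out = % viability relative to median vehicle-well signal on each plate | control set = vehicle and MePR control wells | format = collagen-coated 384-well format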
# [5] = H69AR cell proliferation blockers – human, duplicate replicates, primary screen (AID 580;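 active = viability at or under a set limit in both replicates, limit being median viability minus 3 SD, cut at about 48% in these data, passing the limit was not always enough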;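 also: 100% = mean luminescence of untreated wells and 0% = no signal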); conditions: H69AR lung tumor cells viability, ATP luminescence, 72 h; at 10 µM; stronger effect = lower value
# [6] = MRP1 drug-resistance reversers in H69AR cells – cell-based, doxorubicin co-treatment, pilot screen (AID 601;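 active = viability loss from added drug above about 55%, and viability with drug at most 40%, in both replicates, limit read from the data, passing the limit was not always enough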); conditions: CellTiter-Glo, 72 h, at 10 µM; for differential viability (reversal): stronger effect = higher value
# [7] = yeast transport mutant growth inhibition pilot in 384-well plates, post-Golgi transport modulator project (AID 636; in the data active = inhibition above about 31%); conditions: absorbance 615 nm, about 18 h, stronger effect = higher value
# [8] = growth suppression of yeast trafficking mutant, preliminary HTS, modulators of trafficking downstream of Golgi apparatus project, 1536-format plate, OD 615 nm (AID 637; in the data active = inhibition above about 30%); conditions: yeast transport mutant growth, absorbance 615 nm, 18 h; stronger effect = higher value
# [9] = H69AR cells + 2 uM doxorubicin, measured here: viability with 2 uM doxorubicin, stronger effect = lower value
# [10] = H69AR cells, compound alone cytotoxicity
# Sequence of Receptor tyrosine-protein kinase erbB-2 (Homo sapiens) (P04626 whole entry, looked up): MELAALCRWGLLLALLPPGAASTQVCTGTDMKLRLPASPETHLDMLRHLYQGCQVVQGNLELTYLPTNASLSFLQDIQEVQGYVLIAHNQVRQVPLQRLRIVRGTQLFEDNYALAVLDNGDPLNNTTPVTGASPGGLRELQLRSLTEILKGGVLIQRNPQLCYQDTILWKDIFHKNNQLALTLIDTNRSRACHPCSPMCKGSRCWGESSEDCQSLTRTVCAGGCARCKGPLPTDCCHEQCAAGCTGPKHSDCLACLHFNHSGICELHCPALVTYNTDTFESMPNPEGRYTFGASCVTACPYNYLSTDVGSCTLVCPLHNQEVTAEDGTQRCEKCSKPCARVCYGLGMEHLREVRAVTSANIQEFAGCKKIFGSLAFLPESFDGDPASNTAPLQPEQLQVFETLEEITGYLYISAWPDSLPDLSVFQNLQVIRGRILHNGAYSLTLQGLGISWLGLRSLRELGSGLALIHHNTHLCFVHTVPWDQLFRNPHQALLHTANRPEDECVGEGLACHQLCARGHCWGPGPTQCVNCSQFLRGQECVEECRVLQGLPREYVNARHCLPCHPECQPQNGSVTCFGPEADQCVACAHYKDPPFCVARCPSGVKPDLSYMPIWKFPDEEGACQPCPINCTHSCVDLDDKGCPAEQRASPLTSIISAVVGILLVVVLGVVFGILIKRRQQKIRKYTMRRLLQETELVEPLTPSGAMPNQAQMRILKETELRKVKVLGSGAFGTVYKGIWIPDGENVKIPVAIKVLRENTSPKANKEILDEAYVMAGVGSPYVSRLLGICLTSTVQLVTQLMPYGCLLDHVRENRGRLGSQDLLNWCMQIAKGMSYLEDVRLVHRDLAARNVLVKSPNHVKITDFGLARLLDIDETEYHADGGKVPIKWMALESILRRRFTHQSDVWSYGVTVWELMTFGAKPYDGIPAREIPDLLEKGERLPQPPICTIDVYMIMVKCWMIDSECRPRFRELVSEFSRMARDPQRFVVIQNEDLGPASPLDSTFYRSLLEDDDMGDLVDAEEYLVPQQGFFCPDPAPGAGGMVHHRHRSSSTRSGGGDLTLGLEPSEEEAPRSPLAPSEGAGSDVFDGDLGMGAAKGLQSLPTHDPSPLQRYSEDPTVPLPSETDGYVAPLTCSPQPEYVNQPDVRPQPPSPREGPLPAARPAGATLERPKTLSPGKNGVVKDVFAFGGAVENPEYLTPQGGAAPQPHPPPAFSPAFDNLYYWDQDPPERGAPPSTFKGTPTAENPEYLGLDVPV
SMILES,viability [1] [%],Her2 level [2],viability [3],viability [4],viability [5],differential viability (reversal) ([6]; H69AR cells + 2 uM doxorubicin),"viability [6, 9] [%]","viability [6, 10] [%]",inhibition [7],inhibition [8]
CN(C(=O)COc1cc(=O)n(C)c2ccccc12)c1ccc(Br)cc1,100,104% (inactive),100% (inactive),74.5% (inactive),82.5% (inactive),4.22% (inactive),78.3,82.5,-1.87% (inactive),-4.1% (inactive)
CN(C1CCS(=O)(=O)C1)S(=O)(=O)c1cccc2nsnc12 (stereo not given),104,100% (inactive),104% (inactive),107% (inactive),107% (inactive),6.67% (inactive),100,107,-6.58% (inactive),-2.7% (inactive)
O=C(NCCc1c[nH]c2ccccc12)c1ccc(S(=O)(=O)NCc2ccco2)cc1,93.5,83.5% (inactive),93.5% (inactive),60.2% (inactive),65.6% (inactive),-11.9% (inactive),77.5,65.6,-1.82% (inactive),-5.4% (inactive)
COCCN(C(=O)c1csnn1)C(C(=O)NC(C)(C)C)c1cccc(OC)c1 (stereo not given),89.5,91% (inactive),89.5% (inactive),120% (inactive),97.9% (inactive),0.985% (inactive),96.9,97.9,-4.4% (inactive),0% (inactive)
O=C(O)CCc1ccc(-c2cccs2)n1CCC(=O)O,108,86.5% (inactive),108% (inactive),107% (inactive),85.8% (inactive),1.25% (inactive),84.6,85.8,-2.24% (inactive),-1.64% (inactive)
Cc1ccc(-c2csc3ncn(-n4c(C)ccc4C)c(=O)c23)o1,96,114% (inactive),96% (inactive),88.7% (inactive),91.3% (inactive),10.3% (inactive),81,91.3,-5.27% (inactive),-5.57% (inactive)
C/C(N)=C(/C#N)C(=O)COC(=O)COc1ccc(Cl)cc1,93,100% (inactive),93% (inactive),98% (inactive),91.9% (inactive),-5.87% (inactive),97.7,91.9,-7.07% (inactive),-5.08% (inactive)
Cc1cccc(C)c1NC(=O)CC(NCc1ccco1)C(=O)O (stereo not given),116,85% (inactive),116% (inactive),118% (inactive),109% (inactive),13.5% (inactive),95.8,109,-7.7% (inactive),-2.67% (inactive)
N#CC1=C(SCC(=O)c2cc3ccccc3oc2=O)NC(=O)C(C#N)C12CCCC2 (stereo not given),92,76% (inactive),92% (inactive),72.1% (inactive),86.5% (inactive),6.35% (inactive),80.1,86.5,-3.2% (inactive),0.32% (inactive)
COCCn1c(=NC(=O)CSC(C)=O)sc2cc(F)ccc21,85,82.5% (inactive),85% (inactive),75.4% (inactive),58.2% (inactive),0.03% (inactive),58.2,58.2,-3.16% (inactive),-2.86% (inactive)
O=C(Cn1nnc(-c2ccccc2)n1)Nc1ccccc1N1CCOCC1,99.5,98% (inactive),99.5% (inactive),110% (inactive),93.3% (inactive),0.8% (inactive),92.5,93.3,-7.2% (inactive),0.66% (inactive)
O=C(/C=C1\NC2(CCCC2)Cc2ccccc21)N1CCOCC1,101,85% (inactive),101% (inactive),98.2% (inactive),102% (inactive),17.3% (inactive),85,102,-7.12% (inactive),-3.49% (inactive)
CCN(CC)c1ccc(NC(=O)c2cncc(Br)c2)cc1,97.5,91% (inactive),97.5% (inactive),76.2% (inactive),79.9% (inactive),-25.4% (inactive),105,79.9,-4.47% (inactive),3.77% (inactive)
CCS(=O)(=O)N1CCC(C(=O)NCCc2ccc(C)cc2)CC1,99,106% (inactive),99% (inactive),100% (inactive),89.3% (inactive),7.41% (inactive),81.9,89.3,-2.6% (inactive),-9.68% (inactive)
C=Cn1nc(C)c2ccccc2c1=O,112,117% (inactive),112% (inactive),105% (inactive),90.1% (inactive),4.88% (inactive),85.2,90.1,-3.33% (inactive),-7.83% (inactive)
O=C(NC1CCCCC1)c1cc2nc(-c3ccco3)cc(C(F)(F)F)n2n1,81.5,93% (inactive),81.5% (inactive),106% (inactive),80.2% (inactive),-2.98% (inactive),83.2,80.2,-2.08% (inactive),2.79% (inactive)
Cc1ccc2cc(C(c3nnnn3CC3CCCO3)N3CCCC4(CCCCC4)C3)c(=O)[nH]c2c1 (stereo not given),107,92.5% (inactive),107% (inactive),97.9% (inactive),85.1% (inactive),-8.48% (inactive),93.6,85.1,-7.27% (inactive),0% (inactive)
COc1ccccc1-c1nc(C#N)c(N2CCN(c3ccccc3)CC2)o1,104,79.5% (inactive),104% (inactive),70.4% (inactive),89.8% (inactive),10.2% (inactive),79.6,89.8,-3.68% (inactive),3.65% (inactive)
COc1ccccc1N1CCN(c2nc3ccccc3nc2C(C#N)C(=O)OC(C)C)CC1 (stereo not given),77,112% (inactive),77% (inactive),71.6% (inactive),80.3% (inactive),3.12% (inactive),77.2,80.3,1.58% (inactive),-1.82% (inactive)
COc1ccc(Cn2c(CCCO)nc3ccccc32)cc1OC,98.5,97.5% (inactive),98.5% (inactive),105% (inactive),102% (inactive),14.2% (inactive),88,102,-7.67% (inactive),-3.17% (inactive)
O=C(NC1CCCC1)c1ccc2nc[nH]c2c1,93.5,94.5% (inactive),93.5% (inactive),103% (inactive),91.2% (inactive),9.56% (inactive),81.7,91.2,-6.23% (inactive),-0.79% (inactive)
CCCCSc1nc2c(cnn2-c2ccc(Cl)cc2)c(=O)[nH]1,93,83.5% (inactive),93% (inactive),85.5% (inactive),75.1% (inactive),2.96% (inactive),72.1,75.1,-4.93% (inactive),7.38% (inactive)
O=C(NCc1ccccc1)C1CCCN1S(=O)(=O)c1cccc2cccnc12 (stereo not given),94,99.5% (inactive),94% (inactive),93% (inactive),110% (inactive),15.6% (inactive),94.4,110,-0.53% (inactive),-0.98% (inactive)
CCS(=O)(=O)N1CCC(C(=O)NC2CCCCCCC2)CC1,98,110% (inactive),98% (inactive),108% (inactive),97.5% (inactive),7.86% (inactive),89.6,97.5,-0.51% (inactive),-1.5% (inactive)
CCN(CC)S(=O)(=O)N1CCC(C(=O)NC2CCCc3ccccc32)CC1 (stereo not given),78,118% (inactive),78% (inactive),108% (inactive),90.5% (inactive),4.3% (inactive),86.2,90.5,5.45% (inactive),-4.26% (inactive)
COc1ccc(C2N(C(=O)c3ccccc3)CCN2C(=O)c2ccccc2)cc1,114,103% (inactive),114% (inactive),113% (inactive),103% (inactive),2.48% (inactive),100,103,-1.04% (inactive),5.41% (inactive)
CCOC(=O)N1CCN(c2c(N3CCc4ccccc4C3)c(=O)c2=O)CC1,87,86% (inactive),87% (inactive),99.9% (inactive),91.7% (inactive),6.33% (inactive),85.4,91.7,-2% (inactive),-3.11% (inactive)
c1ccc(-c2cn3c4c(sc3n2)CCCC4)cc1,89,76% (inactive),89% (inactive),46% (inactive),39.9% (active),-25.4% (inactive),65.2,39.9,-2.37% (inactive),1.27% (inactive)
